Test results reported in ChEMBL document CHEMBL4177526, “Discovery and structure activity relationship of the first potent cryptosporidium FIKK kinase inhibitor” (Bioorg Med Chem, 2017).

Experiments:
[1] = molecular target: Serine/threonine-protein kinase tousled-like 1 (Homo sapiens) (UniProt Q9UKI8); assay: Inhibition of human TLK1 (1 to 766 residues) assessed as residual activity at 500 nM in presence of 33P-ATP by filter binding assay relative to control
[2] = molecular target: Mitogen-activated protein kinase 13 (Homo sapiens) (UniProt O15264); assay: Inhibition of human p38delta (1 to 365 residues) assessed as residual activity at 500 nM in presence of 33P-ATP by filter binding assay relative to control
Sequence of Mitogen-activated protein kinase 13 (Homo sapiens) (O15264 whole entry, the tested form may be a part): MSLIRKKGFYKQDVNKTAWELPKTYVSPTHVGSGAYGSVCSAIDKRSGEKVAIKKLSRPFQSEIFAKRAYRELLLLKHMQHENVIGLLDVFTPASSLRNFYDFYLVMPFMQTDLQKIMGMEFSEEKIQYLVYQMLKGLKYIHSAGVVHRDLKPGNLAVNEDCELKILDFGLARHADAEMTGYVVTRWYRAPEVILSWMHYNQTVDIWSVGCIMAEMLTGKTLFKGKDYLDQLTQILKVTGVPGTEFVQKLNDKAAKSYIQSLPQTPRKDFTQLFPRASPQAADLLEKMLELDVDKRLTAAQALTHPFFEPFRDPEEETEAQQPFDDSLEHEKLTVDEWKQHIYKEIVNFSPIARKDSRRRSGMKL

[3] = molecular target: Serine/threonine-protein kinase SIK2 (Homo sapiens) (UniProt Q9H0K1); assay: Inhibition of human SIK2 (2 to 926 residues) assessed as residual activity at 500 nM in presence of 33P-ATP by filter binding assay relative to control
[4] = tested on: Cryptosporidium parvum; assay: Antiparasitic activity against Cryptosporidium parvum Iowa oocysts infected in human HCT8 cells pretreated prior to infection measured after 48 hrs by fluorescein labeled Vicia villosa lectin/Hoechst 33258 staining based epifluorescence microscopic analysis; type: functional, organism-based; conditions: Cryptosporidium parvum, Iowa, HCT-8; read-out: EC50
In short: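 HCT-8 cells grown in RPMI-1640 with 10% heat-inactivated FBS and penicillin. Three-fold compound dilutions in culture medium were added to confluent cells before about 5500 excysted C. parvum Iowa oocysts per well. After 48 h, cells were fixed with 4% paraformaldehyde and permeabilized. Vacuoles were stained with fluorescein-Vicia villosa lectin (1.33 µg/mL, 1 h, 37 °C) and nuclei with Hoechst 33258, then imaged by epifluorescence microscopy.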

[5] = molecular target: Ephrin type-B receptor 4 (Homo sapiens) (UniProt P54760); assay: Inhibition of human EPHB4 (561 to 987 residues) assessed as residual activity at 500 nM in presence of 33P-ATP by filter binding assay relative to control
[6] = molecular target: TAK1/TAB1 (Homo sapiens) (UniProt Q15750+O43318); assay: Inhibition of human TAK1 (1 to 303 residues)/TAB1 (437 to 504 residues) at 500 nM in presence of 33P-ATP by filter binding assay relative to control; type: protein-complex assay
[7] = molecular target: Dual specificity tyrosine-phosphorylation-regulated kinase 1A (Homo sapiens) (UniProt Q13627); assay: Inhibition of human DYRK1A (1 to 502 residues) assessed as residual activity at 500 nM in presence of 33P-ATP by filter binding assay relative to control
[8] = molecular target: MAP/microtubule affinity-regulating kinase 4 (Homo sapiens) (UniProt Q96L34); assay: Inhibition of human MARK4 (2 to 752 residues) assessed as residual activity at 500 nM in presence of 33P-ATP by filter binding assay relative to control
Sequence of MAP/microtubule affinity-regulating kinase 4 (Homo sapiens) (Q96L34 whole entry, the tested form may be a part): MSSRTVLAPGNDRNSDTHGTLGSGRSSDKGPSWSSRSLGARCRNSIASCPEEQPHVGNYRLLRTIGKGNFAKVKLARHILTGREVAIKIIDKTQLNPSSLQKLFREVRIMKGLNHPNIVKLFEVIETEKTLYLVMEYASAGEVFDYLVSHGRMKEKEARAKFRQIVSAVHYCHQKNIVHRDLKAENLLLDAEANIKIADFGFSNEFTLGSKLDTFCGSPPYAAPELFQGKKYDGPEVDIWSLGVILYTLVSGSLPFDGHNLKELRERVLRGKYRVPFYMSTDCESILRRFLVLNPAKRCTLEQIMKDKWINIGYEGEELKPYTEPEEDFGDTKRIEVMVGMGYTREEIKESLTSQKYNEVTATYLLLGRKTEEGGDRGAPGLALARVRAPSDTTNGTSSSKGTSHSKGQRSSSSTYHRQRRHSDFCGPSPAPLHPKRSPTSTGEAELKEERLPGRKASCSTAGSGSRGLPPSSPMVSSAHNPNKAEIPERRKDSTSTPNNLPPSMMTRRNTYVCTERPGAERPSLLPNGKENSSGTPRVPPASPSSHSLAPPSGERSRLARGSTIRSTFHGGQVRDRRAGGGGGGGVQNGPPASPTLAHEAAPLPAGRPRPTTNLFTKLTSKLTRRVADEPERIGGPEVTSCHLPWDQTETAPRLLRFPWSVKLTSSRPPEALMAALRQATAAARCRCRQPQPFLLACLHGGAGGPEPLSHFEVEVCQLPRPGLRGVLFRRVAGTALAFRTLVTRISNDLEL

[9] = molecular target: Serine/threonine-protein kinase BRSK1 (Homo sapiens) (UniProt Q8TDC3); assay: Inhibition of human BRSK1 (2 to 778 residues) assessed as residual activity at 500 nM in presence of 33P-ATP by filter binding assay relative to control
Sequence of Serine/threonine-protein kinase BRSK1 (Homo sapiens) (Q8TDC3 whole entry, the tested form may be a part): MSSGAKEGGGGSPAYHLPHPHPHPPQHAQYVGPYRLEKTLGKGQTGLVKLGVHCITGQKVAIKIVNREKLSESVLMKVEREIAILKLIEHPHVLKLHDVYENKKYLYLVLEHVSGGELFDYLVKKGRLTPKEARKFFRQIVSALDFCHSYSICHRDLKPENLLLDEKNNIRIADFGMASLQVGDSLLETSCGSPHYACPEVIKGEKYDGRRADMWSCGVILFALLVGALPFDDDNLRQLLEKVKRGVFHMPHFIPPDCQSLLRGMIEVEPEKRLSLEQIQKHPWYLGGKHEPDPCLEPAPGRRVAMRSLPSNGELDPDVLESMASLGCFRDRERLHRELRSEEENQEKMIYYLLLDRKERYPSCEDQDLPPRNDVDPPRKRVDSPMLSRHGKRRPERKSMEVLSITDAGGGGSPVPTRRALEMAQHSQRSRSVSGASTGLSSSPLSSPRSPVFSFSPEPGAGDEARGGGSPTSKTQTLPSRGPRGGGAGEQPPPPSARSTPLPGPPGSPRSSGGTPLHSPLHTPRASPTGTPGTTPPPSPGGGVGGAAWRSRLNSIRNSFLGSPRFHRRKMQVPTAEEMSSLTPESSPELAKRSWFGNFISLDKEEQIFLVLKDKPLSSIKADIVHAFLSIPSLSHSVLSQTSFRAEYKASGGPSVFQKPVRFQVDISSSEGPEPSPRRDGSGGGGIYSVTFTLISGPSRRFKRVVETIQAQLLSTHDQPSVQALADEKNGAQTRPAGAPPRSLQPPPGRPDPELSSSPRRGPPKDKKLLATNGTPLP

[10] = molecular target: Serine/threonine-protein kinase Nek2 (Homo sapiens) (UniProt P51955); assay: Inhibition of human NEK2A (1 to 445 residues) assessed as residual activity at 500 nM in presence of 33P-ATP by filter binding assay relative to control
[11] = molecular target: MAP/microtubule affinity-regulating kinase 4 (Homo sapiens) (UniProt Q96L34); assay: Inhibition of human MARK4 (1 to 367 residues) assessed as residual activity at 500 nM in presence of 33P-ATP by filter binding assay relative to control
[12] = molecular target: Calcium/calmodulin-dependent protein kinase type 1 (Homo sapiens) (UniProt Q14012); assay: Inhibition of human CAMK1 (2 to 369 residues) assessed as residual activity at 500 nM in presence of 33P-ATP by filter binding assay relative to control
[13] = molecular target: Mitogen-activated protein kinase 11 (Homo sapiens) (UniProt Q15759); assay: Inhibition of human p38beta (1 to 364 residues) assessed as residual activity at 500 nM in presence of 33P-ATP by filter binding assay relative to control
[14] = molecular target: Proto-oncogene tyrosine-protein kinase LCK (Mus musculus) (UniProt P06240); assay: Inhibition of mouse LCK (2 to 509 residues) assessed as residual activity at 500 nM in presence of 33P-ATP by filter binding assay relative to control
[15] = tested on: Serine/threonine-protein kinase OSR1 (Homo sapiens), O95747 [T185E]; assay: Inhibition of human OSR1 T185E mutant (1 to 342 residues) assessed as residual activity at 500 nM in presence of 33P-ATP by scintillation counting method relative to control
[16] = molecular target: Mitogen-activated protein kinase 12 (Homo sapiens) (UniProt P53778); assay: Inhibition of human p38gamma (1 to 367 residues) assessed as residual activity at 500 nM in presence of 33P-ATP by filter binding assay relative to control
[17] = molecular target: Misshapen-like kinase 1 (Homo sapiens) (UniProt Q8N4C8); assay: Inhibition of human MINK1 (1 to 320 residues) assessed as residual activity at 500 nM in presence of 33P-ATP by filter binding assay relative to control
[18] = tested on: Cryptosporidium parvum; assay: Inhibition of recombinant Cryptosporidium parvum FIKK assessed as change in melting temperature at 50 uM by differential static light scattering method
[19] = molecular target: MAP kinase-activated protein kinase 3 (Homo sapiens) (UniProt Q16644); assay: Inhibition of human MAPKAPK3 (2 to 382 residues) assessed as residual activity at 500 nM in presence of 33P-ATP by filter binding assay relative to control
Sequence of MAP kinase-activated protein kinase 3 (Homo sapiens) (Q16644 whole entry, looked up, the tested form may be a part): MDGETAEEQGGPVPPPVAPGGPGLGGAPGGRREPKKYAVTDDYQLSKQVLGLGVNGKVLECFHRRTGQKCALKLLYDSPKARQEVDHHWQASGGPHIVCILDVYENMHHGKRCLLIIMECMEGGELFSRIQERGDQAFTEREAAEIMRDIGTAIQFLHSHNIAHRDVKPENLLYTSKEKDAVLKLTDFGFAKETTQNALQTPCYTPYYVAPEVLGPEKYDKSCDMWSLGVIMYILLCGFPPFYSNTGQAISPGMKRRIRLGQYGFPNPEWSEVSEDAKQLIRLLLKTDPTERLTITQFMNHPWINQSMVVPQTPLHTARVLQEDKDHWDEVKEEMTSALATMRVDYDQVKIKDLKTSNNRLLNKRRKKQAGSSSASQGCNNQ

[20] = molecular target: MAP kinase-interacting serine/threonine-protein kinase 1 (Homo sapiens) (UniProt Q9BUB5); assay: Inhibition of human MNK1 (2 to 424 residues) assessed as residual activity at 500 nM in presence of 33P-ATP by filter binding assay relative to control
Sequence of MAP kinase-interacting serine/threonine-protein kinase 1 (Homo sapiens) (Q9BUB5 whole entry, looked up, the tested form may be a part): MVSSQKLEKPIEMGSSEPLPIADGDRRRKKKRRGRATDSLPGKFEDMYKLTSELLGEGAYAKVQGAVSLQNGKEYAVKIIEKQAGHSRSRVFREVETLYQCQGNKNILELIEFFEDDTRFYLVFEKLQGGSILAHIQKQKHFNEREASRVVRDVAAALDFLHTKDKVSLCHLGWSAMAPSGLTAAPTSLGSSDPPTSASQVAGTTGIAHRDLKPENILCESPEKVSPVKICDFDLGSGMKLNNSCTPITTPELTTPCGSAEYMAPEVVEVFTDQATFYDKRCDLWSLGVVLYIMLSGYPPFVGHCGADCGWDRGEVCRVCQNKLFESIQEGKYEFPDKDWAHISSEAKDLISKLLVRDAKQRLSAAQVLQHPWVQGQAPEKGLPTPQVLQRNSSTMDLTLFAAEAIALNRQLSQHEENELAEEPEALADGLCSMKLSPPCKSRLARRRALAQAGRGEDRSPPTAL

[21] = molecular target: High affinity nerve growth factor receptor (Homo sapiens) (UniProt P04629); assay: Inhibition of human TRKA (441 to 760 residues) assessed as residual activity at 500 nM in presence of 33P-ATP by filter binding assay relative to control
[22] = molecular target: CDK9/cyclin T1 (Homo sapiens) (UniProt O60563+P50750); assay: Inhibition of human CDK9 (1 to 372 residues)/cyclinT1 (1 to 726 residues) assessed as residual activity at 500 nM in presence of 33P-ATP by filter binding assay relative to control; type: protein-complex assay
[23] = molecular target: Insulin receptor (Homo sapiens) (UniProt P06213); assay: Inhibition of human IR (1001 to 1382 residues) assessed as residual activity at 500 nM in presence of 33P-ATP by filter binding assay relative to control
Sequence of Insulin receptor (Homo sapiens) (P06213 28-758 limits assumed): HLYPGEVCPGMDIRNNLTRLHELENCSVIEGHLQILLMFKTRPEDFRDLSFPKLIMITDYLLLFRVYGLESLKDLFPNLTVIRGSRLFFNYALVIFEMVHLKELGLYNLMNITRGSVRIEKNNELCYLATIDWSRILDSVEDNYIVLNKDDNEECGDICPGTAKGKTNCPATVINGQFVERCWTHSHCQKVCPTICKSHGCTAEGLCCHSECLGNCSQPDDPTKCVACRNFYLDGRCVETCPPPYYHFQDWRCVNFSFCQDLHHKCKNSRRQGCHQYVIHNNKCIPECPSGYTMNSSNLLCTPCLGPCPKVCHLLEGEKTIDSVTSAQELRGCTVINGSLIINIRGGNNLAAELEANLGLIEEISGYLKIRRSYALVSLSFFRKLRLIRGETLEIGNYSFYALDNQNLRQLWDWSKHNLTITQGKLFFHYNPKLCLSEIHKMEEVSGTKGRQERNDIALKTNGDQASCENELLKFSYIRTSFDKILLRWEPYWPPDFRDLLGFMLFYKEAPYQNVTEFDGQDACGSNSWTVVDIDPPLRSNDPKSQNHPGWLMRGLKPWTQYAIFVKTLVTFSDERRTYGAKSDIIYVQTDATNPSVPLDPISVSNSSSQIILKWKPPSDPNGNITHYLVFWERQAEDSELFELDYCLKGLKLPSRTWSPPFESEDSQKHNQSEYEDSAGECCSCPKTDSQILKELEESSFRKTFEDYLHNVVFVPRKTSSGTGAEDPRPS
Sequence of Insulin receptor (Homo sapiens) (P06213 763-1382 limits assumed): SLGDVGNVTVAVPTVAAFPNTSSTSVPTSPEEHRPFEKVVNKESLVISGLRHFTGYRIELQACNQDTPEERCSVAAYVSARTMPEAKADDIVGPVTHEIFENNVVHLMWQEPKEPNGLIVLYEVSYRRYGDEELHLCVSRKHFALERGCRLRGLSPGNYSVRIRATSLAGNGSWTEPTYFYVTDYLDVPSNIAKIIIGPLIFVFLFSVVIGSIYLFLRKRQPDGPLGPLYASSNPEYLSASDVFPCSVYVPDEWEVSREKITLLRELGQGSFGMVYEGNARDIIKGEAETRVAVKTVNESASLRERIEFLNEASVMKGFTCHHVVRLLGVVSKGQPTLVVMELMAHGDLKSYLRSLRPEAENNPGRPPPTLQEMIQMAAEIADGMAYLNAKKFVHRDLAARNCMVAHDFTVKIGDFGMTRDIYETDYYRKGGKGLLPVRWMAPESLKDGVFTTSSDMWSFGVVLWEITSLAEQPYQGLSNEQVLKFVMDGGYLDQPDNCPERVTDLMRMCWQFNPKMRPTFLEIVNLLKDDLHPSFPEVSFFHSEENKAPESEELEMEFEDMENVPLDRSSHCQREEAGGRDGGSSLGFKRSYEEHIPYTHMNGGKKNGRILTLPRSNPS

[24] = molecular target: Ribosomal protein S6 kinase alpha-1 (Homo sapiens) (UniProt Q15418); assay: Inhibition of human RSK1 (1 to 735 residues) assessed as residual activity at 500 nM in presence of 33P-ATP by filter binding assay relative to control
[25] = molecular target: Casein kinase II subunit alpha (Homo sapiens) (UniProt P68400); assay: Inhibition of human CK2alpha (2 to 391 residues) assessed as residual activity at 500 nM in presence of 33P-ATP by filter binding assay relative to control

Sequence of Serine/threonine-protein kinase tousled-like 1 (Homo sapiens) (Q9UKI8 whole entry, the tested form may be a part): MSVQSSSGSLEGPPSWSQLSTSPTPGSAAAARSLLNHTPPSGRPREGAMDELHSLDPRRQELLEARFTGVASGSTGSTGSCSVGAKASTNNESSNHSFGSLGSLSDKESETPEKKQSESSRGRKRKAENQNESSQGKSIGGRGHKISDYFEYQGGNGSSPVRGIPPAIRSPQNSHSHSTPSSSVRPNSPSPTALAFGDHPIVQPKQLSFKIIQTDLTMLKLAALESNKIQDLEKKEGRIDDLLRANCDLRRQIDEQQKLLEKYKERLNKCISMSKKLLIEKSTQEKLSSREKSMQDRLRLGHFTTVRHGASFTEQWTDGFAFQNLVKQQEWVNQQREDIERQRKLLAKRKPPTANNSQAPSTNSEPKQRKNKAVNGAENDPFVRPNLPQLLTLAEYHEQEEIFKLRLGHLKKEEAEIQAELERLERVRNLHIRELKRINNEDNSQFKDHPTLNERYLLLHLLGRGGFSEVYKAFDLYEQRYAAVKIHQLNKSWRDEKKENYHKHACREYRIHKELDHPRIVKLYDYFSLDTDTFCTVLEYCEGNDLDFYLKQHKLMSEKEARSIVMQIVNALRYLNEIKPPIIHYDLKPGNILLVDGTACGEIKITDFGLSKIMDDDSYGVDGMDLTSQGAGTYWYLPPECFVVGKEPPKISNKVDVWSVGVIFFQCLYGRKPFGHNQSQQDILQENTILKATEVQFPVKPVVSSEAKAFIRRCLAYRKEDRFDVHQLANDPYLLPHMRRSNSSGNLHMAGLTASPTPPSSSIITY

Structure (SMILES): Cc1cccc(-c2nc(N)sc2-c2ccc3ncccc3n2)c1
- Activity [1]: 121%
- Activity [2]: 113%
- Activity [3]: 105%
- EC50 [4]: 2.6 µM
- Activity [5]: 99%
- inhibition [6]: 60%
- Activity [7]: 132%
- Activity [8]: 116%
- Activity [9]: 111%
- Activity [10]: 102%
- Activity [11]: 116%
- Activity [12]: 112%
- Activity [13]: 80%
- Activity [14]: 85%
- Activity [15]: 119%
- Activity [16]: 116%
- Activity [17]: 74%
- ΔTm [18]: 5.2 °C
- Activity [19]: 100%
- Activity [20]: 99%
- Activity [21]: 97%
- Activity [22]: 106%
- Activity [23]: 115%
- Activity [24]: 128%
- Activity [25]: 119%
